pIC50: −log10 of the molar value.
Columns and labels:
[1] = molecular target: T1, Endothelin receptor type B (Sus scrofa, UniProt P35463); assay: In vitro ability to inhibit specific [125I]ET1 binding to porcine kidney (inner medulla) membranes Endothelin B receptor
T1 sequence (P35463 whole entry): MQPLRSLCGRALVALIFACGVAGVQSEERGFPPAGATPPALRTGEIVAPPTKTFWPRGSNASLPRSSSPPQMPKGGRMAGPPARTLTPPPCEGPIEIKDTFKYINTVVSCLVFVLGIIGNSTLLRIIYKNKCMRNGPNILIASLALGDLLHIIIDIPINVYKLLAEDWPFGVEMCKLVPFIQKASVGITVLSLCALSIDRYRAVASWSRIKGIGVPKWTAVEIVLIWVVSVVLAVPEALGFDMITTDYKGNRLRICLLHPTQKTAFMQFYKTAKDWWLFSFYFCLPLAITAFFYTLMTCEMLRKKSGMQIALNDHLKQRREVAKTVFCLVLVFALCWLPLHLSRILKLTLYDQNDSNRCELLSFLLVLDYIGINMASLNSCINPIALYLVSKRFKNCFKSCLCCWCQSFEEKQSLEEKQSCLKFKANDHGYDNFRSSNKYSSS

[2] = molecular target: T2, Endothelin-1 receptor (Rattus norvegicus, UniProt P26684); assay: In vitro ability to inhibit specific [125I]ET1 binding to rat aorta membranes Endothelin A receptor; format: tissue-based
T2 sequence (P26684 whole entry): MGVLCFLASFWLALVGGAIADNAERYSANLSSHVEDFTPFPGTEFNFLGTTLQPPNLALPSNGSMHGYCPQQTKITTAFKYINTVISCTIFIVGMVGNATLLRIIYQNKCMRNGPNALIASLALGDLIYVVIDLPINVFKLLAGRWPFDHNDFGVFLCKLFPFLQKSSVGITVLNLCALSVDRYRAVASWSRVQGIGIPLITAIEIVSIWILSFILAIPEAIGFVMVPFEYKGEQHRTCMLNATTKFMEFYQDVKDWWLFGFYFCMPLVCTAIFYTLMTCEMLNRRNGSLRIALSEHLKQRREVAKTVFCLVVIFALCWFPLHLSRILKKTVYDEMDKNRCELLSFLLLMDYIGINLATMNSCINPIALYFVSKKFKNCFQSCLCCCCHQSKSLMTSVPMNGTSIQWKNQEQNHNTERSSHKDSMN

[3] = species on record: Rattus norvegicus; assay: Compound was evaluated for the functional assay performed by obtaining ET-1 concentration-response curves [pA2(ETA)] in isolated rat aortic rings; conditions: Aorta, read-out: pA2 (converted)
In short: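 Functional ETA assay: ET-1 concentration-response curves in isolated rat aortic rings with the endothelium removed. Antagonism is expressed as pA2.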

| SMILES | pIC50 [1] | pIC50 [2] | Kb [3] |
| --- | --- | --- | --- |
| COc1ccc(C(=O)/C(Cc2cc(OC)c(OC)c(OC)c2)=C(\C(=O)O)c2ccc3nsnc3c2)cc1Cl | 6.74 | 9.00 |  |
| COc1ccc(C(=O)/C(Cc2ccccc2)=C(\C(=O)O)c2ccc3nsnc3c2)cc1 | 5.92 | 7.59 | 25.1 nM |
| COc1ccc(C(=O)/C(Cc2ccccc2OC)=C(\C(=O)O)c2ccc3nsnc3c2)cc1 | 6.09 | 8.47 |  |
